Test results reported in ChEMBL document CHEMBL1781989, “Novel β-carboline-tripeptide conjugates attenuate mesenteric ischemia/reperfusion injury in the rat” (2011).
Calls of active or inactive are those of the source. Non-standard residues stand in square brackets, D forms with d. Residues, ends and D or L forms follow the SMILES beside them. Tpi = O=C(O)[C@@H]1Cc2c([nH]c3ccccc23)CN1

Legend:
Mus musculus [1] = experiment: Analgesic activity in ICR mouse assessed as increase in pain threshold at 0.10 mmol/kg, po after 60 mins by tail flick method (reference value: 7.45 +/- 8.03 %); assay type: functional
Mus musculus [2] = experiment: Analgesic activity in ICR mouse assessed as increase in pain threshold at 0.05 mmol/kg, po after 150 mins by tail flick method (reference value: 9.02 +/- 12.19 %); assay type: functional
Mus musculus [3] = experiment: Analgesic activity in ICR mouse assessed as increase in pain threshold at 0.05 mmol/kg, po after 30 mins by tail flick method (reference value: 5.03 +/- 10.26 %); assay type: functional
Mus musculus [4] = experiment: Analgesic activity in ICR mouse assessed as increase in pain threshold at 0.05 mmol/kg, po after 60 mins by tail flick method (reference value: 7.45 +/- 8.03 %); assay type: functional
Mus musculus [5] = experiment: Analgesic activity in ICR mouse assessed as increase in pain threshold at 0.10 mmol/kg, po after 150 mins by tail flick method (reference value: 9.02 +/- 12.19 %); assay type: functional
Mus musculus [6] = experiment: Analgesic activity in ICR mouse assessed as increase in pain threshold at 0.10 mmol/kg, po after 30 mins by tail flick method (reference value: 5.03 +/- 10.26 %); assay type: functional
Mus musculus [7] = experiment: Analgesic activity in ICR mouse assessed as increase in pain threshold at 0.15 mmol/kg, po after 180 mins by tail flick method (reference value: 8.75 +/- 9.73 %); assay type: functional
Mus musculus [8] = experiment: Antiinflammatory activity in ICR mouse assessed as inhibition of xylene-induced ear edema at 0.05 mmol/kg, po administered 30 mins before xylene challenge measured after 2 hrs relative to control; assay type: functional
Summary of the method: (§1)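 Male ICR mice (20 ± 2 g), randomised to test, vehicle (CMC) and aspirin (10 mg/kg oral) groups. Test agents given orally as CMC suspension. After 30 min, 0.03 mL xylene applied to both faces of the right ear, left ear as control. At 2 h mice were killed and 7 mm ear punches weighed. Edema is the right-minus-left weight, and inhibition is taken against vehicle.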

Mus musculus [9] = experiment: Analgesic activity in ICR mouse assessed as increase in pain threshold at 0.15 mmol/kg, po after 60 mins by tail flick method (reference value: 7.45 +/- 8.03 %); assay type: functional
Mus musculus [10] = experiment: Antiinflammatory activity in ICR mouse assessed as inhibition of xylene-induced ear edema at 0.10 mmol/kg, po administered 30 mins before xylene challenge measured after 2 hrs relative to control; assay type: functional; summary of the method: as §1
Mus musculus [11] = experiment: Analgesic activity in ICR mouse assessed as increase in pain threshold at 0.05 mmol/kg, po after 120 mins by tail flick method (reference value: 8.09 +/- 13.28 %); assay type: functional
Mus musculus [12] = experiment: Analgesic activity in ICR mouse assessed as increase in pain threshold at 0.15 mmol/kg, po after 150 mins by tail flick method (reference value: 9.02 +/- 12.19 %); assay type: functional
Mus musculus [13] = experiment: Analgesic activity in ICR mouse assessed as increase in pain threshold at 0.15 mmol/kg, po after 90 mins by tail flick method (reference value: 7.53 +/- 11.54 %); assay type: functional
Mus musculus [14] = experiment: Analgesic activity in ICR mouse assessed as increase in pain threshold at 0.10 mmol/kg, po after 120 mins by tail flick method (reference value: 8.09 +/- 13.28 %); assay type: functional
Mus musculus [15] = experiment: Analgesic activity in ICR mouse assessed as increase in pain threshold at 0.05 mmol/kg, po after 180 mins by tail flick method (reference value: 8.75 +/- 9.73 %); assay type: functional
Mus musculus [16] = experiment: Analgesic activity in ICR mouse assessed as increase in pain threshold at 0.15 mmol/kg, po after 30 mins by tail flick method (reference value: 5.03 +/- 10.26 %); assay type: functional
Mus musculus [17] = experiment: Analgesic activity in ICR mouse assessed as increase in pain threshold at 0.05 mmol/kg, po after 90 mins by tail flick method (reference value: 7.53 +/- 11.54 %); assay type: functional
Mus musculus [18] = experiment: Antiinflammatory activity in po dosed ICR mouse assessed as inhibition of xylene-induced ear edema administered 30 mins before xylene challenge measured after 2 hrs; assay type: functional, organism-based; summary of the method: as §1
Mus musculus [19] = experiment: Analgesic activity in ICR mouse assessed as increase in pain threshold at 0.15 mmol/kg, po after 120 mins by tail flick method (reference value: 8.09 +/- 13.28 %); assay type: functional
Mus musculus [20] = experiment: Analgesic activity in ICR mouse assessed as increase in pain threshold at 0.10 mmol/kg, po after 90 mins by tail flick method (reference value: 7.53 +/- 11.54 %); assay type: functional
Mus musculus [21] = experiment: Antiinflammatory activity in ICR mouse assessed as inhibition of xylene-induced ear edema at 0.15 mmol/kg, po administered 30 mins before xylene challenge measured after 2 hrs relative to control; assay type: functional; summary of the method: as §1
Mus musculus [22] = experiment: Analgesic activity in ICR mouse assessed as increase in pain threshold at 0.10 mmol/kg, po after 180 mins by tail flick method (reference value: 8.75 +/- 9.73 %); assay type: functional
Mus musculus [23] = experiment: Analgesic activity in ICR mouse assessed as increase in pain threshold at 0.15 mmol/kg, ip after 150 mins by tail flick method (reference value: 9.02 +/- 12.19 %); assay type: functional
Mus musculus [24] = experiment: Analgesic activity in ICR mouse assessed as increase in pain threshold at 0.15 mmol/kg, ip after 120 mins by tail flick method (reference value: 8.09 +/- 13.28 %); assay type: functional
Mus musculus [25] = experiment: Analgesic activity in ICR mouse assessed as increase in pain threshold at 0.15 mmol/kg, ip after 180 mins by tail flick method (reference value: 8.75 +/- 9.73 %); assay type: functional
Mus musculus [26] = experiment: Analgesic activity in ICR mouse assessed as increase in pain threshold at 0.15 mmol/kg, ip after 90 mins by tail flick method (reference value: 7.53 +/- 11.54 %); assay type: functional
Mus musculus [27] = experiment: Analgesic activity in ICR mouse assessed as increase in pain threshold at 0.15 mmol/kg, ip after 60 mins by tail flick method (reference value: 7.45 +/- 8.03 %); assay type: functional
Mus musculus [28] = experiment: Analgesic activity in ICR mouse assessed as increase in pain threshold at 0.15 mmol/kg, ip after 30 mins by tail flick method (reference value: 5.03 +/- 10.26 %); assay type: functional
Rattus norvegicus [29] = experiment: Antioxidant activity in mesenteric ischemia/reperfusion injury Wistar rat model ileum assessed as decrease of malondialdehyde levels at 20 mg/kg, ip administered 15 mins before and 1 hr after initiation of reperfusion by Beuge's method; assay type: functional, organism-based; set-up: dose 20 mg/kg
Summary of the method: (§2)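 Dosing 20 mg/kg ip 15 min before and 1 h after reperfusion onset. Intestinal MDA measured by the Beuge and Aust method as nmol/g tissue, and GSH by the Beutler method as µmol/g tissue.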

Rattus norvegicus [30] = experiment: Antioxidant activity in mesenteric ischemia/reperfusion injury Wistar rat model assessed as decrease of myeloperoxidase activity in intestinal tissue at 20 mg/kg, ip administered 15 mins before and 1 hr after initiation of reperfusion; assay type: functional, organism-based; set-up: dose 20 mg/kg
Rattus norvegicus [31] = experiment: Antiinflammatory activity in mesenteric ischemia/reperfusion injury Wistar rat model ileum assessed as reduction of mucosal damage at 20 mg/kg, ip administered 15 mins before and 1 hr after initiation of reperfusion by hematoxylin-eosin staining; assay type: functional, organism-based; set-up: dose 20 mg/kg
Summary of the method: (§3)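 Male Wistar rats (250–300 g) under pentobarbital (80 mg/kg ip) at 37 °C. Drug 20 mg/kg ip 15 min before reperfusion and 1 h into reperfusion, saline to other groups. Terminal ileum (10 mm) snap-frozen, cut at 4–5 µm by cryostat, stained with H&E, and viewed by light microscopy.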

Rattus norvegicus [32] = experiment: Antiinflammatory activity in mesenteric ischemia/reperfusion injury Wistar rat model assessed as reduction of focal denudation of epithelium villi at 20 mg/kg, ip administered 15 mins before and 1 hr after initiation of reperfusion by hematoxylin-eosin staining; assay type: functional, organism-based; set-up: dose 20 mg/kg; summary of the method: as §3
Rattus norvegicus [33] = experiment: Antioxidant activity in mesenteric ischemia/reperfusion injury Wistar rat model ileum assessed as restoration of glutathione levels at 20 mg/kg, ip administered 15 mins before and 1 hr after initiation of reperfusion by Beutler's method; assay type: functional, organism-based; set-up: dose 20 mg/kg; summary of the method: as §2

SMILES	Activity (Mus musculus [1]) [%]	Activity (Mus musculus [2]) [%]	Activity (Mus musculus [3]) [%]	Activity (Mus musculus [4]) [%]	Activity (Mus musculus [5]) [%]	Activity (Mus musculus [6]) [%]	Activity (Mus musculus [7]) [%]	inhibition in vivo at 50 µmol/kg (Mus musculus [8]) [%]	Activity (Mus musculus [9]) [%]	inhibition in vivo at 100 µmol/kg (Mus musculus [10]) [%]	Activity (Mus musculus [11]) [%]	Activity (Mus musculus [12]) [%]	Activity (Mus musculus [13]) [%]	Activity (Mus musculus [14]) [%]	Activity (Mus musculus [15]) [%]	Activity (Mus musculus [16]) [%]	Activity (Mus musculus [17]) [%]	inhibition (Mus musculus [18])	Activity (Mus musculus [19]) [%]	Activity (Mus musculus [20]) [%]	also measured
NCCCC[C@H](NC(=O)[C@@H]1Cc2c([nH]c3ccccc23)CN1)C(=O)N[C@@H](Cc1ccccc1)C(=O)N[C@@H](Cc1c[nH]c2ccccc12)C(=O)O (H-[Tpi]KFW-OH)	34.48	15.43	11.55	26.54	21.39	32.32	25.69	28.3	52.22	45.4	18.99	29.04	54.39	23.08	9.06	44.27	23.58	Dose-dependent effect	41.28	38.33	inhibition in vivo at 150 µmol/kg (Mus musculus [21]): 55.2%; Activity (Mus musculus [22]): 14.38%
CN1CC[C@]23c4c5ccc(O)c4O[C@H]2[C@@H](O)C=C[C@H]3[C@H]1C5 [MORPHINE]	–	–	–	–	–	–	–	–	–	–	–	–	–	–	–	–	–	–	–	–	Activity (Mus musculus [23]): 64.55%; Activity (Mus musculus [24]): 98.78%; Activity (Mus musculus [25]): 57.43%; Activity (Mus musculus [26]): 139.03%; Activity (Mus musculus [27]): 175.78%; Activity (Mus musculus [28]): 142.2%
CC(C)C[C@H](NC(=O)[C@@H]1Cc2c([nH]c3ccccc23)CN1)C(=O)N[C@@H](Cc1ccccc1)C(=O)N[C@@H](Cc1c[nH]c2ccccc12)C(=O)O (H-[Tpi]LFW-OH)	37.65	8.23	29.22	23.45	22.13	35.41	18.86	38.7	59.37	49.6	17.97	25.46	44.67	25.45	7.46	48.25	20.65	Dose-dependent effect	34.55	32.73	Activity (Rattus norvegicus [29]): Active; Activity (Rattus norvegicus [30]): Active; Activity (Rattus norvegicus [31]): Active; Activity (Rattus norvegicus [32]): Active; Activity (Rattus norvegicus [33]): Active; inhibition in vivo at 150 µmol/kg (Mus musculus [21]): 60.7%; Activity (Mus musculus [22]): 13.42%
